Screens as filed in PubChem BioAssay.
RGS4 block – inhibitors of human RGS4 | P49798 | HEK293 M3R/RGS4 inducible, Fluo-4 calcium flux; hits give high values; triggered by carbachol at its EC20 | B-score at 10 µM | hit rate 0.45% among 310,000 | AID 463165;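 active = B-score, a plate-corrected calcium signal, over three deviations above library mean, with baseline fluorescence within five deviations of library mean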;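 note: RGS4 expression induced by doxycycline in cells with stable M3 receptor; B-score is computed from the integrated fluorescence ratio over baseline after carbachol; higher B-score means a larger calcium signal and so more RGS4 inhibition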
Target sequence (P49798 whole entry, looked up): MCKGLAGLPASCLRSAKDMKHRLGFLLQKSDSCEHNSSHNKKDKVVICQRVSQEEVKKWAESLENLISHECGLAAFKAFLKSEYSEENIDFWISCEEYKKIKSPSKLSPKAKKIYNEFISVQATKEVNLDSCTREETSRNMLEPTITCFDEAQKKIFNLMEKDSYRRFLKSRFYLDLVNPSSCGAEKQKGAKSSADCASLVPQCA
MrgX1 antagonist – antagonists of human MrgX1 receptor; Q96LB2; MRGX1-HEK293 calcium flux, Fluo-4, BAM8-22 antagonism; hits give low values; B-score at 10 µM; hit rate 1.3% among 310,000; AID 588676;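 active = calcium-response B-score plate-corrected more than 3 library SD below zero, starting fluorescence within 5 deviations, no agonist response on first addition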;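 note: peak minus trough fluorescence over baseline after final BAM8-22 challenge near maximal dose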
Target sequence (Q96LB2 whole entry, looked up): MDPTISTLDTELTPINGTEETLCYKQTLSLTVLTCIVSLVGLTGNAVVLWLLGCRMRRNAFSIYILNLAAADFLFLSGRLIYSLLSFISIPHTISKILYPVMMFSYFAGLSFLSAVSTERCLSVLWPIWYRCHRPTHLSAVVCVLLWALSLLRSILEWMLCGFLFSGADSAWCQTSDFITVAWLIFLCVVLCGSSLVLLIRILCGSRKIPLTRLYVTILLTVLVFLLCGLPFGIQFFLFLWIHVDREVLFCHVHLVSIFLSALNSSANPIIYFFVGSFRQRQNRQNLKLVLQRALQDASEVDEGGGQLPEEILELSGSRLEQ
MrgX1 ag – human MrgX1 receptor agonism, primary screen; Q96LB2; MrgX1-HEK293 cells, Fluo-4 calcium fluorescence, agonist mode; hits give high values; B-score at 10 µM; hit rate 0.44% among 310,000; AID 588627;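 active = calcium response B-score plate-corrected fluorescence ratio at least 3 library SD, with starting fluorescence B-score inside 5 SD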
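System – MrgX1-expressing HEK293 cells · Incubation – cells plated overnight, dye loaded 0.5 h 37 °C, 0.5 h room temperature · Technique – kinetic Fluo-4 NW fluorescence of intracellular calcium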
RGS4 pot – RGS4 potentiation or activation | HEK293 M3R/inducible RGS4, carbachol calcium flux Fluo4; hits give low values | B-score at 10 µM | hit rate 0.92% among 310,000;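 active = B-score of the integrated calcium signal more than 4 SD below the library mean, with starting fluorescence not abnormally high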;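 note: negative B-score means reduced calcium response which marks RGS4 activation or potentiation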
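Detection: kinetic calcium fluorescence imaging with Fluo4-AM dye, 2 µM / Material: HEK293 cells with stable M3R and inducible RGS4 / Schedule: recording 10 s baseline at 1 Hz, 100 s post-agonist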
MrgX1 allo act – human MrgX1 positive allosteric modulation, primary screen | Q96LB2 | MrgX1-HEK293, Fluo-4 calcium flux, FDSS; hits give high values | B-score at 10 µM | hit rate 0.63% among 310,000 | AID 588675;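 active = plate-corrected calcium response at least 3 library SD above typical, normal starting fluorescence, not activating the receptor alone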;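 note: compound read alongside a low EC10 to EC30 dose of BAM8-22 agonist; peak minus trough fluorescence over baseline measured at the second addition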
Of the large screens only hits and unclear results are named; the others gave an inactive call. Sampled rows, rich in hits. Any-hit rate of the full collection: about 3.5%.

O=C(O/N=C1/CCSc2ccccc21)c1ccccc1	MrgX1 allo act 8.88
COc1ccc2c(=O)cc(-c3cccnc3)oc2c1OC	none
Cc1ccc(S(=O)(=O)NC(C)C(=O)NC2CCCCCC2)cc1 (stereo not drawn)	RGS4 pot -7.24
CCCCn1c(N)c(N(CCOC)C(=O)c2ccc(S(=O)(=O)N3CCCCCC3)cc2)c(=O)[nH]c1=O	none
CC1CCN(CC(=O)Nc2ccccc2Sc2ccccc2)CC1	RGS4 pot -7.4
CCc1noc(C)c1C(=O)N1CCCC(CCC(=O)NCc2cccc(OC)c2)C1 (stereo not drawn)	MrgX1 antagonist -6.5
Cc1cnc(NC(=O)c2c(-c3ccccc3)noc2C)s1	none
O=C(Oc1cc(Cl)cc(Cl)c1)c1cnc2n(c1=O)CCS2	none
CCN(CC(=O)NC1CCS(=O)(=O)C1)S(=O)(=O)c1cc(C)ccc1C (stereo not drawn)	none
O=C(N/N=C/c1cc(Cl)cc([N+](=O)[O-])c1O)c1cc(-c2ccccn2)nc2ccccc12	MrgX1 antagonist -5.5
Cc1nn(CC(=O)NCc2ccccc2)c(C)c1[N+](=O)[O-]	none
Cc1ccc(-c2ccc(/C=C(\C#N)C(=O)Nc3cc(C)nn3-c3ccccc3)o2)cc1	RGS4 pot -8.55
O=Cc1nc(-c2ccccc2Cl)n2ccccc12	MrgX1 antagonist -6.3
O=C1C(=C2CCCCC2)SC(=S)N1Cc1ccco1	RGS4 pot -7.9
O=C(Nc1ccccc1C(F)(F)F)N1CCN(C(c2ccccc2)c2ccccc2)CC1	MrgX1 antagonist -7.1
CCOc1ccc(N(CC(=O)N2CCCCCC2)S(C)(=O)=O)cc1	none
O=C(O)c1c2c(nc3ccccc13)/C(=C/c1cccc([N+](=O)[O-])c1)CCC2	MrgX1 allo act 18
COc1cc(S(=O)(=O)Nc2ccc(C)cc2)ccc1N=Cc1c(C)c(C#N)c(=O)n(C)c1O	RGS4 pot -8.6
COCCCNCCOc1ccc(C(C)(C)c2ccccc2)cc1	RGS4 pot -7.75
CC(C)CN(C(=O)COC(=O)COc1ccc2ccccc2c1)c1c(N)n(Cc2ccccc2)c(=O)[nH]c1=O	MrgX1 antagonist -6.39
O=C(CSc1nnnn1C1CC2C=CC1C2)Nc1ccc(C(=O)O)cc1 (stereo not drawn)	none
Cc1ccc(NC(=O)c2ccc([N+](=O)[O-])o2)c(C)c1	none
CC(C)=CCCC(C)CN1CCC(N2CCC(C(=O)NC(C)C)CC2)CC1 (stereo not drawn)	none
NC(N)=N/N=C/c1ccc(OS(=O)(=O)c2ccccc2)cc1	MrgX1 ag 30, RGS4 pot -8.4
Cc1c(Br)c([N+](=O)[O-])nn1CC(=O)N1CCc2ccccc2C1	none
CCOC(=O)c1c(NC(C)=O)sc2c(OCC(O)CN(CC)CC)c(Br)ccc12 (stereo not drawn)	RGS4 pot -7.6
COCCN(C(=O)COC(=O)CCc1ccccc1OC)c1c(N)n(Cc2ccccc2)c(=O)[nH]c1=O	MrgX1 antagonist -6
COc1ccc(C2CC(C)=C(C#N)S(=O)(=O)C2C#N)cc1 (stereo not drawn)	none
CC1=NN(c2ccc([N+](=O)[O-])cc2)C(=O)/C1=C\N(C)C	none
CCOC(=O)C1=C(C)N=c2s/c(=C/c3ccc(OCC(=O)O)c(OC)c3)c(=O)n2C1c1ccc(Cl)cc1 (stereo not drawn)	none
COc1ccc2ccccc2c1-c1sc(Nc2ccccc2)n[n+]1-c1ccc(F)cc1	MrgX1 antagonist -5.9
CCOc1cccc2cc(C(=O)NCCC3=CCCCC3)c(=O)oc12	none
O=C(c1ccc(CS(=O)Cc2ccc(Cl)cc2)o1)N1CCN(c2ccccc2F)CC1 (stereo not drawn)	none
O=[N+]([O-])c1ccc(N/N=C\c2cccn2-c2ccccc2)nc1	MrgX1 allo act 8
CC(=O)NCCC(=O)Nc1ccc(C)c(F)c1	none
CCOC(=O)c1c2c3c(cccc3n(C)c1=O)C(=O)c1ccccc1-2	none
COC(=O)c1cc(S(=O)(=O)NCCc2sccc2C)c[nH]1	none
C=CCN1C=CC=C/C1=C1\SC(=S)N(C)C1=O	RGS4 pot -8.3
COc1ccc(/C=N/Nc2nc(Nc3ccccc3)nc(N3CCCC3)n2)cc1	MrgX1 antagonist -5.93
Nc1nc(-c2ccc(Oc3ccccc3)cc2)c(CC(=O)O)s1	none
Cc1ccc(Sc2c([N+](=O)[O-])ncn2C)cc1	none
O=C(CN1C(=O)NC2(CCCC2)C1=O)NCCC1=CCCCC1	RGS4 pot -7.3
COc1ccc(C(CNC(=O)Nc2ccc(Cl)cc2)N2CCN(C)CC2)cc1 (stereo not drawn)	none
O=C(CNc1cccc(S(=O)(=O)N2CCOCC2)c1)Nc1cccc(Br)c1	none
CCCSc1nc2c3c(sc2c(=O)[nH]1)CC(C)(CC)OC3 (stereo not drawn)	none
CCN(CC)CCN1C(=O)C(=O)/C(=C(/O)c2ccc(OC(C)C)cc2)C1c1cccs1 (stereo not drawn)	none
O=c1[nH][nH]c2cc(=O)n(-c3ccc(Cl)cc3)nc12	none
O=C(Nc1ccc(Cl)cc1)Nc1cc([N+](=O)[O-])ccc1F	none
CC(C)NC(=O)c1ccccc1NC(=O)/C=C/c1cccc([N+](=O)[O-])c1	MrgX1 antagonist -4.5
COC(=O)c1ccc(-c2noc(CN(Cc3nccn3C)C(C)C)n2)cc1	RGS4 pot -7.5
CNC(=S)NCc1ccc2[nH]c(C)cc2c1	none
CC1CN(C(=O)COC(=O)c2cc(Cl)ccc2[N+](=O)[O-])CC(C)O1 (stereo not drawn)	MrgX1 antagonist -4.8
CC(C)C(=O)Nc1cc(-c2nc3ncccc3o2)ccc1Cl	none
CC1CCCN(c2ccc(C(=O)NCc3ccco3)cc2[N+](=O)[O-])C1 (stereo not drawn)	MrgX1 antagonist -6.4
COc1ccc(C(=O)NCC2(c3ccccc3)CCCC2)c(OC)c1	MrgX1 antagonist -10, MrgX1 allo act 10
CC1=CC(=O)C=C(C)C1=NOc1ccc([N+](=O)[O-])cc1	MrgX1 ag 33
Cc1ccsc1/C=N/NC(=O)c1sccc1C	none
CC1=C(C(=O)Nc2cc(C(=O)N3CCC(C)CC3)ccc2C)SCCO1	none
CC(=O)Nc1ccc(S(=O)(=O)NNC(=O)c2sc(=S)n(C)c2C)cc1	MrgX1 antagonist -4.6
O=C(Cc1ccc(Cl)cc1)N1CCN(C(=O)c2ccco2)CC1	none
CCN1C(=O)/C(=C/N2CCc3ccccc32)SC1=S	MrgX1 ag 34
Cc1ccc(/C=c2\sc3n(c2=O)CN(c2ccc(Br)cc2)CN=3)o1	none
O=C(NCCO)Nc1ccc2nc(-c3ccco3)c(-c3ccco3)nc2c1	MrgX1 ag 28.1 (no result: RGS4 block, RGS4 pot)
Cc1ccc(C)c(N(CC(=O)NCc2ccco2)C(=O)CNS(=O)(=O)c2ccc(F)cc2)c1	none
CCN1CCc2c(OCc3ccc(C)cc3)cccc2C1=O	none
COc1ccc(CCNc2ccc([N+](=O)[O-])cn2)cc1	none
O=C(N/N=C/c1c(O)ccc2ccccc12)c1ccc(Br)o1	MrgX1 antagonist -5
CCOC(=O)C1CCCN(C(=O)c2ccc(C)c([N+](=O)[O-])c2)C1 (stereo not drawn)	RGS4 pot -8.59
